Test results from ChEMBL document CHEMBL4028907, “Semisynthesis and Biological Evaluation of Xanthone Amphiphilics as Selective, Highly Potent Antifungal Agents to Combat Fungal Resistance” (J Med Chem, 2017).
In brackets after ≈: the same amount, converted by molar mass. Activity calls are given as the source filed them. The calls are words filed in the database; no cut-off is given here.

Key:
Candida albicans [1] = test: Antifungal activity against drug resistant Candida albicans DF2672R after 24 hrs by two fold serial dilution method; type: functional
Procedure, shortened: (§1)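 Candida grown on Sabouraud dextrose agar at 35 °C for 24 h, adjusted to ~5×10^3 CFU/mL. Two-fold dilutions from 100 to 0.78 μg/mL in Sabouraud dextrose broth, incubated at 35 °C for 24 h. MIC is the lowest concentration inhibiting growth by eye and by OD600. CLSI-based with minor modifications.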

[2] = Selectivity index, ratio of HC50 for New Zealand white rabbit RBC to MIC for Candida albicans ATCC 10231
[3] = Dissociation constant, pKa of compound; type: physicochemical
Staphylococcus aureus [4] = test: Antibacterial activity against Staphylococcus aureus DM4001R by two fold serial dilution method; type: functional
Procedure, shortened: (§2)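 Broth microdilution (CLSI, minor modifications) in Sabouraud dextrose, Mueller−Hinton or RPMI 1640 broth; two-fold serial dilutions of compound from stock to final 100 to 0.78 μg/mL. MIC taken as lowest concentration giving no visible growth.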

Bacillus cereus = test: Antibacterial activity against Bacillus cereus ATCC11778 by two fold serial dilution method; type: functional; procedure, shortened: as §2
Klebsiella pneumoniae = test: Antibacterial activity against Klebsiella pneumoniae DM4299 by two fold serial dilution method; type: functional; procedure, shortened: as §2
Pseudomonas aeruginosa = test: Antibacterial activity against Pseudomonas aeruginosa DM23155 by two fold serial dilution method; type: functional; procedure, shortened: as §2
Candida albicans [5] = test: Antifungal activity against Candida albicans DF1976R after 24 hrs by two fold serial dilution method; type: functional; procedure, shortened: as §1
Candida albicans [6] = test: Antifungal activity against Candida albicans ATCC90028 after 24 hrs by two fold serial dilution method; type: functional; settings: ATCC90028, 24 h; procedure, shortened: as §1
Candida albicans [7] = test: Antifungal activity against Candida albicans ATCC11651 after 24 hrs by two fold serial dilution method; type: functional; settings: ATCC11651, 24 h; procedure, shortened: as §1
Fusarium solani [8] = test: Antifungal activity against Fusarium solani 52628 after 48 hrs by two fold serial dilution method; type: functional; settings: Fusarium solani, 52628, 48 h
Procedure, shortened: (§3)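 Moulds grown on potato dextrose agar, 30 °C, 4 days; inoculum adjusted to about 5×10^3 CFU/mL. Two-fold serial dilutions in RPMI-1640 broth, 100 to 0.78 μg/mL final, mixed with equal volume of cell suspension; incubated 30 °C, 48 h. MIC = lowest concentration inhibiting growth, judged visually and by OD530.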

Fusarium solani [9] = test: Antifungal activity against Fusarium solani 62877 after 48 hrs by two fold serial dilution method; type: functional; settings: Fusarium solani, 62877, 48 h; procedure, shortened: as §3
Fusarium solani [10] = test: Antifungal activity against Fusarium solani 46492 after 48 hrs by two fold serial dilution method; type: functional; settings: Fusarium solani, 46492, 48 h; procedure, shortened: as §3
Aspergillus fumigatus [11] = test: Antifungal activity against Aspergillus fumigatus TCC MYA3626 after 48 hrs by two fold serial dilution method; type: functional; settings: TCC MYA3626, 48 h; procedure, shortened: as §3
Aspergillus fumigatus [12] = test: Antifungal activity against Aspergillus fumigatus TCC 90906 after 48 hrs by two fold serial dilution method; type: functional; settings: TCC 90906, 48 h; procedure, shortened: as §3
Candida albicans [13] = test: Synergistic antifungal activity against drug resistant Candida albicans DF2672R after 24 hrs in presence of itraconazole by checkerboard assay; type: functional
Procedure, shortened: (§4)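 Checkerboard combination of each compound with a second antifungal, following a previously reported procedure. FIC = MIC of A in combination/MIC of A alone + MIC of B in combination/MIC of B alone.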

Candida albicans [14] = test: Synergistic antifungal activity against drug resistant Candida albicans DF2672R after 24 hrs in presence of miconazole by checkerboard assay; type: functional; procedure, shortened: as §4
Candida albicans [15] = test: Synergistic antifungal activity against drug resistant Candida albicans DF2672R after 24 hrs in presence of posaconazole by checkerboard assay; type: functional; procedure, shortened: as §4
Candida albicans [16] = test: Synergistic antifungal activity against drug resistant Candida albicans DF2672R after 24 hrs in presence of amphotericin B by checkerboard assay; type: functional; procedure, shortened: as §4
Candida albicans [17] = test: Fungicidal activity against drug resistant Candida albicans DF2672R at 4 times MIC after 1 hr by time kill assay relative to control; type: functional
Procedure, shortened: (§5)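 Cells at 10^5–10^6 CFU/mL exposed to 1×, 2×, 4× or 8× MIC at 35 °C. Samples taken at 0.5, 1, 2, 4, 8 and 24 h, serially diluted in PBS and plated on SDA. CFU counted after 24 h at 35 °C; biological replicates.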

Candida albicans [18] = test: Fungicidal activity against drug resistant Candida albicans DF2672R at 1 time MIC after 24 hrs by time kill assay; type: functional; procedure, shortened: as §5
Candida albicans [19] = test: Antifungal activity against drug resistant Candida albicans DF2672R measured after 27 passages by two fold serial dilution method; type: functional
Procedure, shortened: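 Serial passage: cells from duplicate tubes at 0.5× MIC adjusted to ~5×10^3 CFU/mL and used as the inoculum for the next broth microdilution MIC, 24 h at 35 °C. Repeated for 27–30 passages, with biological replicates.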

[20] = Selectivity index, ratio of IC50 for human corneal fibroblasts to MIC for drug resistant Candida albicans DF2672R
Candida albicans [21] = test: Induction of membrane permiablization in drug resistant Candida albicans DF2672R at 4 times MIC after 1 to 2 hrs by SYTOX green dye based spectrofluorometric assay; type: functional
Procedure, shortened: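 Overnight cultures washed and resuspended in PBS at OD600 0.2, then loaded with 0.3 μM SYTOX Green in the dark. After the signal stabilised, compound in PBS/DMF was added (final DMF 0.5%; 0.5% DMF as control). Fluorescence (ex 504/em 523 nm) followed continuously for 1–2 h; biological replicates.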

Lipid bilayer = test: Induction of membrane permiablization in calcein loaded DOPC/DOPE/PI large unilamellar vesicles assessed as calcein leakage at 1:4 compound to lipid ratio after 1 to 2 hrs by fluorescence assay relative to control
Procedure, shortened: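 LUVs (DOPC/DOPE/PI 2:1:1 with 15 wt % ergosterol, about 100 nm) made by film hydration and extrusion, loaded with 80 mM calcein in HEPES buffer pH 7.4. Free dye removed by G-50 column. Compound added in 0.5% DMF at 50 μM final phospholipid. Emission read at 520 nm (excitation 490 nm); leakage normalized to 1% Triton X-100.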

Candida albicans [22] = test: Potency index, ratio of natamycin concentration to compound concentration for antifungal activity against drug resistant Candida albicans DF2672R infected C57BL6 mouse; type: functional
Staphylococcus aureus [23] = test: Antibacterial activity against methicillin resistant Staphylococcus aureus DM9808R by two fold serial dilution method; type: functional
Procedure, shortened: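 Broth microdilution per CLSI guidelines with minor modifications, run in Mueller−Hinton broth; MIC is the lowest concentration giving no visible growth.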

[24] = Cytotoxicity against human corneal fibroblasts assessed as cell viability at 100 uM after 4 hrs by LDH assay relative to control; type: cell-based, Corneal fibroblast; settings: read-out: Activity
Procedure, shortened: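 LDH release assay on human corneal fibroblasts seeded at 10000 cells per well, exposed to a range of compound concentrations up to 100 μM. 1% Triton X-100 served as positive control and 0.5% DMSO as negative control; biological replicates.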

## COc1c(OCC(O)CNC(=N)N)cc2oc3cc(OCC(O)CNC(=N)N)c(CC=C(C)C)c(O)c3c(=O)c2c1CC=C(C)C (stereo not drawn)
Candida albicans [1]
  MIC: 0.78 mg/L (≈ 1.22 µM)
[2]
  Selectivity Index: 61
[3]
  pKa: 12.5
Staphylococcus aureus [4]
  MIC: 1.56 to 3.13 mg/L (≈ 2.43 to 4.88 µM)
Bacillus cereus
  MIC: 1.56 to 3.13 mg/L (≈ 2.43 to 4.88 µM)
Klebsiella pneumoniae
  MIC: 25 to 50 mg/L (≈ 39 to 78 µM)
Pseudomonas aeruginosa
  MIC: 25 to 50 mg/L (≈ 39 to 78 µM)
Candida albicans [5]
  MIC: 0.78 mg/L (≈ 1.22 µM)
Candida albicans [6]
  MIC: 0.78 mg/L (≈ 1.22 µM)
Candida albicans [7]
  MIC: 0.78 mg/L (≈ 1.22 µM)
Fusarium solani [8]
  MIC: 3.13 mg/L (≈ 4.88 µM)
Fusarium solani [9]
  MIC: 3.13 mg/L (≈ 4.88 µM)
Fusarium solani [10]
  MIC: 3.13 mg/L (≈ 4.88 µM)
Aspergillus fumigatus [11]
  MIC: 6.25 mg/L (≈ 9.75 µM)
Aspergillus fumigatus [12]
  MIC: 6.25 mg/L (≈ 9.75 µM)
Candida albicans [13]
  fractional inhibitory concentration index (FICI): 1.28
Candida albicans [14]
  fractional inhibitory concentration index (FICI): 0.88
Candida albicans [15]
  fractional inhibitory concentration index (FICI): 1.06
Candida albicans [16]
  fractional inhibitory concentration index (FICI): 1.28
Candida albicans [17]
  Activity: 99.9%
Candida albicans [18]
  Activity: Active
Candida albicans [19]
  Activity: Active
[20]
  Selectivity Index: 41 - 82
Candida albicans [21]
  Activity: Active
Lipid bilayer
  Activity: 75.6%
Candida albicans [22]
  Ratio: 25
Staphylococcus aureus [23]
  MIC: 1.56 to 3.13 mg/L (≈ 2.43 to 4.88 µM)
[24]
  viability at 4 h, 100 µM: 44.4%
